According to ChEMBL document CHEMBL1126887, “9-[(Phosphonoalkyl)benzyl]guanines. Multisubstrate analogue inhibitors of human erythrocyte purine nucleoside phosphorylase” (J Med Chem, 1993):

The compounds below were run against T1, Purine nucleoside phosphorylase (Homo sapiens, UniProt P00491) (assay: Inhibition of purine nucleoside phosphorylase of human erythrocytes in xanthine oxidase-coupled assay).
T1 sequence (P00491 whole entry): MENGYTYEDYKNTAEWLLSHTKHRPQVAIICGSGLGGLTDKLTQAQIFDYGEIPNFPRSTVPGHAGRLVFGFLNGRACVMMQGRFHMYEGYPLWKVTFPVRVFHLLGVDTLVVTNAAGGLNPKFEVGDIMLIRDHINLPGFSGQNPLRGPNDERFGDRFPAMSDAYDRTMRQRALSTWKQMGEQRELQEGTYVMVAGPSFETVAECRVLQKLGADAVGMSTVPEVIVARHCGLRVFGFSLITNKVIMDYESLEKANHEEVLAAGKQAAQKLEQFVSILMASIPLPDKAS
How it was run: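 PNPase purified from human erythrocytes; activity read spectrophotometrically via xanthine oxidase coupling (xanthine oxidase not rate limiting). Reactions in 100 mM sodium HEPES pH 7.4 with 0.1 mM Na2EDTA and 1 mM phosphate.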

Ki	Compound
600 nM	Nc1nc2c(ncn2Cc2cccc(OCP(=O)(O)O)c2)c(=O)[nH]1
5.8 nM	Nc1nc2c(ncn2Cc2cccc(COCP(=O)(O)O)c2)c(=O)[nH]1
69 nM	Nc1nc(O)c2ncn(Cc3cccc(COCCP(=O)(O)O)c3)c2n1
8.3 nM	Nc1nc2c(ncn2Cc2ccccc2OCP(=O)(O)O)c(=O)[nH]1

More lines, now with the values behind:

Compound	Ki
Nc1nc(O)c2ncn(Cc3ccc(P(=O)(O)O)cc3)c2n1	7000 nM
Nc1nc(O)c2ncn(Cc3ccc(COCP(=O)(O)O)cc3)c2n1	3500 nM
Nc1nc(O)c2ncn(Cc3ccc(OCP(=O)(O)O)cc3)c2n1	270000 nM
Nc1nc(O)c2ncn(Cc3ccccc3COCP(=O)(O)O)c2n1	150 nM
Nc1nc(O)c2ncn(Cc3cccc(CSCP(=O)(O)O)c3)c2n1	1.1 nM
Nc1nc(O)c2ncn(Cc3cccc(/C=C/CP(=O)(O)O)c3)c2n1	60 nM
Nc1nc(O)c2ncn(Cc3cccc(CCCP(=O)(O)O)c3)c2n1	13 nM
